Type in all cases: cell-based
One experiment concerns the target T1, human M4 receptor (Homo sapiens, UniProt P08173).
T1 sequence (P08173 1-479): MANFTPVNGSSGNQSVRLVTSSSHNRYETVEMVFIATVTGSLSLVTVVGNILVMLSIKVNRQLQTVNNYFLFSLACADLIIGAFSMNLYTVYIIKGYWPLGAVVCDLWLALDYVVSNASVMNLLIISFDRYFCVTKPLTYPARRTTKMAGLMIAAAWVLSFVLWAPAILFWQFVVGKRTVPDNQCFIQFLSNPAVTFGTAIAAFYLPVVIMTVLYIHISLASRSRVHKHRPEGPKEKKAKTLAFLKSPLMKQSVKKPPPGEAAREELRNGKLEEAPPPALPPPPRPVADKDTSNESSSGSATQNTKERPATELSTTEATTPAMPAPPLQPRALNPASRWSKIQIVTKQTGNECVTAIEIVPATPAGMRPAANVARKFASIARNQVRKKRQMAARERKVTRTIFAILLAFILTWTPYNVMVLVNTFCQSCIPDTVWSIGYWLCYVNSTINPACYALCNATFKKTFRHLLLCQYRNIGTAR
Briefly: Calcium mobilization assay, potency determination. Conditions: for %AChmax ± SEM: efficacy as % of maximal ACh response, hM4; for hM4 PAM activity (in words): hM4, text statement. (A change in cytosolic calcium serves as a functional read-out for many receptors and channels.)

A further experiment deals with T2, M5 (Homo sapiens, UniProt P08912).
T2 sequence (P08912 1-532): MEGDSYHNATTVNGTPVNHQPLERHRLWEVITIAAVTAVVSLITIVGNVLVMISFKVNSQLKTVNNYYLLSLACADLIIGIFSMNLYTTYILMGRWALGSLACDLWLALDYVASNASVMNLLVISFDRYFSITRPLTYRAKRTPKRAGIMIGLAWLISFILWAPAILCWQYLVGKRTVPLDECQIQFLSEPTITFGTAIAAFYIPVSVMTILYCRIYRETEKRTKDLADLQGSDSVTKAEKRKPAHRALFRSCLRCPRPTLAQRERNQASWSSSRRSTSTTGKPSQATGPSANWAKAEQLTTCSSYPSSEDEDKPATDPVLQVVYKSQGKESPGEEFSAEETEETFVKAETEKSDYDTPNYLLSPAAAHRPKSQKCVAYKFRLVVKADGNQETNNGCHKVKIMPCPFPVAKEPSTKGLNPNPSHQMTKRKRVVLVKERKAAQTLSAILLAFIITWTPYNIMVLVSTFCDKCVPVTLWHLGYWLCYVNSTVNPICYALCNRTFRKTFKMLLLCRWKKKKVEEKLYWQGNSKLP
The experiment can be described thus: Muscarinic selectivity panel, calcium mobilization. Conditions: concentration up to 30 µM. In outline:
(§1)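 CHO cells stably expressing the human receptor (M1 transfected into CHO K1; M3 and M5 lines donated), grown in Ham's F-12, 10% heat-inactivated FBS, 20 mM HEPES, 500 µg/mL G418. Cells plated at 15,000/well overnight (37 °C, 5% CO2), then loaded 45 min at 37 °C with Fluo-4 AM in HBSS, 20 mM HEPES, 2.5 mM probenecid. Compound preincubated 144 s (0.3% DMSO final) before ACh; calcium read kinetically at 37 °C.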

The target in a further experiment is T3, M2 (Homo sapiens, UniProt P08172).
T3 sequence (P08172 1-466): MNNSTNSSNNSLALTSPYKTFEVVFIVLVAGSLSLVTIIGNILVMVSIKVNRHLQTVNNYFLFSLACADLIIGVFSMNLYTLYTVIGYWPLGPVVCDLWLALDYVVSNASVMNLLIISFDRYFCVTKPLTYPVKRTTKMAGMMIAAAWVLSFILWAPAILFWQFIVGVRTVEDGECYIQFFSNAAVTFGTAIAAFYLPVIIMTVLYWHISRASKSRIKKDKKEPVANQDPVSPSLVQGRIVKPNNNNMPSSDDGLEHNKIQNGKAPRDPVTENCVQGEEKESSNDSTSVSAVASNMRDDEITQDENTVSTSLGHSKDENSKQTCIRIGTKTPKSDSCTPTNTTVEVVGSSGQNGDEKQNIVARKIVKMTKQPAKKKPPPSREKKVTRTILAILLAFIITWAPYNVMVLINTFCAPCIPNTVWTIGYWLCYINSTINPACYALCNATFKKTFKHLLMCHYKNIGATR
The experiment can be described thus: Muscarinic selectivity panel, calcium mobilization. Conditions: concentration up to 30 µM. In outline:
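CHO cells stably expressing human M2 and cotransfected with chimeric Gqi5, grown in Ham's F-12, 10% heat-inactivated FBS, 20 mM HEPES, 500 µg/mL G418 plus 500 µg/mL hygromycin B. Plated at 15,000 cells/well overnight (37 °C, 5% CO2), then Fluo-4 AM loaded 45 min at 37 °C in HBSS, 20 mM HEPES, 2.5 mM probenecid. Compound preincubated 144 s (0.3% DMSO final) before ACh; fluorescence read at 37 °C.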

In the next experiment the target is M3 (Homo sapiens, UniProt P20309). Briefly: Muscarinic selectivity panel, calcium mobilization. The following applies: concentration up to 30 µM. In outline:
as §1

The next experiment has as its target T4, M1 (Homo sapiens, UniProt P11229).
T4 sequence (P11229 1-460): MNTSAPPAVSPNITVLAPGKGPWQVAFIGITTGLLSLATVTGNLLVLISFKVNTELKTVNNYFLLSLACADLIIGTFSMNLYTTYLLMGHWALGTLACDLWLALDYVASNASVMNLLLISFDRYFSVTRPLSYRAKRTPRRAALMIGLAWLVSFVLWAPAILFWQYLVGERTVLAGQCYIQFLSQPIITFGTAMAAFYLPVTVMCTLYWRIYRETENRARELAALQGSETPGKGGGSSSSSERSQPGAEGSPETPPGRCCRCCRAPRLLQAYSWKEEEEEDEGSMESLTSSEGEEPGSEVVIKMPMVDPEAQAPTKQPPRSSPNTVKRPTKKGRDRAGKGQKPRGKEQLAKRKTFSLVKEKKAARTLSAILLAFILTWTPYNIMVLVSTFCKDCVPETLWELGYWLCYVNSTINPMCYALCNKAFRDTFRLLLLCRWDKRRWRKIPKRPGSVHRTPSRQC
Briefly: Muscarinic selectivity panel, calcium mobilization. Conditions: concentration up to 30 µM. The method in brief: as §1

Sequence of M3 (P20309 whole entry): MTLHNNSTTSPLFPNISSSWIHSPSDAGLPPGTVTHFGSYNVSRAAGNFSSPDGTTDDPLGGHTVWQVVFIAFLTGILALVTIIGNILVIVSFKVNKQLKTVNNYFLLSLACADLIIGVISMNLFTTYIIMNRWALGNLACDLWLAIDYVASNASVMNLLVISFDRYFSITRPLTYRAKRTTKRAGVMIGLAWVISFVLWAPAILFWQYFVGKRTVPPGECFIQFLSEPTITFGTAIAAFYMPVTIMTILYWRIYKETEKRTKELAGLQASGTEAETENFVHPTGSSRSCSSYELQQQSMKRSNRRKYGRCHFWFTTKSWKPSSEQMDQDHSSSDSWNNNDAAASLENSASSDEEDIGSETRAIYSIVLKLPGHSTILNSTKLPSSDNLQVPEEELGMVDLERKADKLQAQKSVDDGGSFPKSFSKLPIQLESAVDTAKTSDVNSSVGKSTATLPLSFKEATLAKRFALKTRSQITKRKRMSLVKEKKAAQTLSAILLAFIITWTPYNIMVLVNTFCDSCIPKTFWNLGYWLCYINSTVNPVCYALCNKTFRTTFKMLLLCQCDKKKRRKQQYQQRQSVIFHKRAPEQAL

On to `COc1ccc(C)c2sc(NC(=O)C(C)C)nc12` [Compound 7], for which the “%AChmax ± SEM” value on human M4 receptor is on record as “Weak”.

On to `COc1ccc(C)c2sc(NC(=O)C3CCCCO3)nc12` (centres unmarked) [Compound 16], for which, on human M4 receptor, the “hM4 PAM activity (in words)” value was “deleterious to activity”.

`COc1ccc(C)c2sc(NC(=O)C3CCCOC3)nc12` (centres unmarked) [Compound 17]: the “hM4 PAM activity (in words)” value at human M4 receptor is given as “deleterious to activity”.

For the compound `COc1ccc(C)c2sc(NC(=O)c3ccncc3)nc12` [Compound 21, N-(4-methoxy-7-methylbenzo[d]thiazol-2-yl)isonicotinamide], the “activity at M5” value on M5 is “inactive”. The “activity at M2” value on M2 is “inactive”. Also, on M3, the “activity at M3” value is “inactive”. Besides, the “activity at M1” value at M1 is “inactive”.

In the case of `COc1ccc(C)c2sc(C(=O)Nc3ccncc3)nc12` [Compound 44], the “%AChmax ± SEM” value on human M4 receptor is “Weak”.

In the case of `COc1ccc(C)c2sc(C(=O)NC3CCCC3)nc12` [Compound 48], the “%AChmax ± SEM” value on human M4 receptor is given as “Weak”.

In the case of `COc1ccc(C)c2sc(C(=O)NC3COC3)nc12` [Compound 49], the “%AChmax ± SEM” value on human M4 receptor is reported as “Weak”.

`O=C(Nc1nc2ccccc2s1)C1CCCCO1` (centres unmarked) [Compound 50]: at human M4 receptor, the “hM4 PAM activity (in words)” value is listed as “not tolerated”.

These data come from PMC3401285 (Bioorganic & medicinal chemistry letters, 2012).
